From ChEMBL document CHEMBL1146290, “Core exploration in optimization of chemokine receptor CCR4 antagonists” (Bioorg Med Chem Lett, 2007) come the findings set out here.

Activity calls are given as the source filed them. The rule behind the calls is not given here.

Series [1] deals with T1, C-C chemokine receptor type 4 (Homo sapiens, UniProt P51679).
T1 sequence (P51679 whole entry): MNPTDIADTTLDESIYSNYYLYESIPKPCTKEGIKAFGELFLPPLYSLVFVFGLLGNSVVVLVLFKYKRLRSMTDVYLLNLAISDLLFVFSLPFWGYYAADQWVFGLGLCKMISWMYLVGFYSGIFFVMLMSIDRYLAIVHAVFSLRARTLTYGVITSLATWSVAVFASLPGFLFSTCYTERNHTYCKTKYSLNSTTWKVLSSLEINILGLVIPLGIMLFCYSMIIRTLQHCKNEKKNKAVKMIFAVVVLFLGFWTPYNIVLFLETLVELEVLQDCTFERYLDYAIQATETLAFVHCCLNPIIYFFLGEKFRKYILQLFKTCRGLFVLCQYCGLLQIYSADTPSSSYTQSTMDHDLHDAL
The experiment in a line: Displacement of [125I]MDC from human CCR4 expressed in HEK293 cells. The class given is cell-based. In general terms: Displacement assays read how much labelled ligand stays bound in the presence of the test substance.

A short description of series [2]: Toxicity in human immortalized hepatocytes. The class given is cell-based, Hepatocyte.
For series [3], the target named is CYP450 (isoform not stated) (Homo sapiens, UniProt P04798+P05177+P05181+P08684+P10632+P10635+P11509+P11712+P13584+P20813+P20815+P20853+P24462+P24903+P33260+P33261+P51589+P78329+P98187+Q02928+Q08477+Q16678+Q16696+Q5TCH4+Q6VVX0+Q7Z449+Q8TAV3+Q96SQ9+Q9HB55). The experiment in a line: Inhibition of CYP450. It is filed as ADME.
The target of series [4] is T1, C-C chemokine receptor type 4. The experiment in a line: Antagonist activity at human CCR4 expressed in CEMS529 cells assessed as effect on calcium mobilization. It is filed as functional, cell-based.
Series [5] in a line: Carcinogenicity in SOS chromotest. It is filed as ADME.
Series [6] in a line: Metabolic stability in human microsomes. It is filed as ADME, Microsome.
The target of series [7] is T2, C-C chemokine receptor type 4 (Mus musculus) (UniProt P51680).
T2 sequence (whole entry): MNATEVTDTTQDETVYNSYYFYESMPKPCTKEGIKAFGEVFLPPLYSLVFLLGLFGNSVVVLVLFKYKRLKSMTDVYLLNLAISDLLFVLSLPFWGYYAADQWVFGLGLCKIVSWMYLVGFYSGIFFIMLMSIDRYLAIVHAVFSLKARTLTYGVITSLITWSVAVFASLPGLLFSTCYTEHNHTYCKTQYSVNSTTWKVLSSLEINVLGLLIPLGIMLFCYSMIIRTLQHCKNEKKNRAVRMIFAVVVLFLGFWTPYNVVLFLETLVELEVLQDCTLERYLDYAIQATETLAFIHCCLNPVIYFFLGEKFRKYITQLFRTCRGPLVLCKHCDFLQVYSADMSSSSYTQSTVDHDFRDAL
Put plainly: Inhibition of ovalbumin-induced eosinophil infiltration in sc dosed BALB/c mouse allergic inflammation model.

The target of series [8] is T2, C-C chemokine receptor type 4 (Mus musculus). Put plainly: Inhibition of ovalbumin-induced eosinophil infiltration in BALB/c mouse allergic inflammation model at 30 mg/kg, sc.
Series [9] shares this target. Put plainly: Inhibition of ovalbumin-induced eosinophil infiltration in BALB/c mouse allergic inflammation model at 5 mg/kg, po. The class given is functional, organism-based. Also noted: dose 5 mg/kg. In outline:
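Mice previously immunized with ovalbumin; dexamethasone given orally at 5 mg/kg as reference control. Total leukocytes, total eosinophils and percent eosinophils counted in bronchoalveolar lavage fluid. Seven to eight mice per group; means ± SEM; significance versus vehicle group by ANOVA with Dunnett's test (p < 0.05).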

The term IC50 denotes the concentration that inhibits the measured activity by half. Consider `CCN(CC)CCCC(C)Nc1ncc2c(ncn2Cc2ccc(Cl)cc2Cl)n1` (configuration not stated), for which the IC50 in series [1] was 830 nM.

`CCN(CC)CCCC(C)Nc1nc(NC)nc(NCc2ccc(Cl)cc2Cl)n1` (configuration not stated): in [1], the IC50 was 3600 nM. Turning to `CCN(CC)CCCC(C)Nc1nc(NCc2ccc(Cl)cc2Cl)c2c(ncn2CC)n1` (configuration not stated), the IC50 in series [1] turned out to be 1100 nM. Still for that read-out and setting: to `CCN(CC)CCCC(C)Nc1ncc2ncn(Cc3ccc(Cl)cc3Cl)c2n1` (configuration not stated) belongs 820 nM; to `CCN(CC)CCCC(C)Nc1nc(NCc2ccc(Cl)cc2Cl)c2cccnc2n1` (configuration not stated), 140 nM; to `CCN(CC)CCCC(C)Nc1ccc2cnn(Cc3ccc(Cl)cc3Cl)c2n1` (configuration not stated), 280 nM.

As to `CCN(CC)CCCC(C)Nc1nc(NCc2ccc(Cl)cc2Cl)nc2nc[nH]c12` (configuration not stated), the IC50 in series [1] was determined as 2100 nM. `CCN(CC)C(C)CCCNc1nccc(NCc2ccc(Cl)cc2Cl)n1.N` (configuration not stated): the 50% inhibitory concentration (IC50) in series [2] is more than 40000 nM; in series [3], more than 1000 nM; in series [4] it was 800 nM; in series [1], 280 nM. Also, in series [5], the Activity entry is “Non-toxic”. In series [6], the Stability was determined as 0.1 nmol/mg/min. What is called ED50 is the dose that gives a 50% effect, or the effect in half of the subjects. Consider `O=C([C@@H]1CCCCN1)N1CCN(c2nc(NCc3ccc(Cl)cc3Cl)c3cccnc3n2)CC1`, for which, in [7], the ED50 worked out at 10 mg/kg. The compound further displayed a Stability in [6] of 0.003 nmol/mg/min. Moreover, the outcome in series [8] was Active. In series [1], `O=C([C@@H]1CCCN1)N1CCN(c2nc(NCc3ccc(Cl)cc3Cl)c3cccnc3n2)CC1` displayed an IC50 of 80 nM. Consider `C[C@@H]1C[C@H]2[C@@H]3CCC4=CC(=O)C=C[C@]4(C)[C@@]3(F)[C@@H](O)C[C@]2(C)[C@@]1(O)C(=O)CO`, for which the outcome in series [9] was Active. In [1], `CCN(CC)CCCC(C)Nc1nc(NCc2ccc(Cl)cc2Cl)nc2ccccc12` (configuration not stated) came in with an IC50 of 1910 nM.

Regarding `CCN(CC)CCCC(C)Nc1nc(NCc2ccc(Cl)cc2Cl)c2[nH]cnc2n1` (configuration not stated), the IC50 in series [1] was 4900 nM. Compound `CCN(CC)CCCC(C)Nc1nc(NCc2ccc(Cl)cc2Cl)c2ccccc2n1` (configuration not stated) yielded an IC50 in series [1] of 500 nM. On to `CCN(CC)CCCC(C)Nc1nc(NCc2ccc(Cl)cc2Cl)nc2ncn(CC)c12` (configuration not stated), for which the IC50 in series [1] stood at 2600 nM.
